Assays:
[1] = target: Protein-tyrosine kinase 6 (Homo sapiens) (UniProt Q13882); test: Inhibition of PTK6 at 1 uM in presence of 10 uM ATP by Select Screen kinase assay relative to untreated control
How it was run: (§1)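 Commercial SelectScreen profiling panel of 220 purified kinases. Each kinase was tested at a single inhibitor concentration of 1 μM, and activity was expressed as percent inhibition.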

[2] = target: Ribosomal protein S6 kinase alpha-5 (Homo sapiens) (UniProt O75582); test: Inhibition of RPS6KA5 at 1 uM in presence of 10 uM ATP by Select Screen kinase assay relative to untreated control; how it was run: as §1
[3] = target: Casein kinase I isoform gamma-3 (Homo sapiens) (UniProt Q9Y6M4); test: Inhibition of CSNK1G3 at 1 uM in presence of 10 uM ATP by Select Screen kinase assay relative to untreated control
How it was run: (§2)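 Single-point screen at 1 μM against a panel of 220 purified kinases, run by Invitrogen staff as a SelectScreen profiling service. Read-out is percent inhibition of kinase activity.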

[4] = target: T1, Ephrin type-A receptor 8 (Homo sapiens) (UniProt P29322); test: Inhibition of EPHA8 at 1 uM in presence of 10 uM ATP by Select Screen kinase assay relative to untreated control; how it was run: as §2
T1 sequence (whole entry): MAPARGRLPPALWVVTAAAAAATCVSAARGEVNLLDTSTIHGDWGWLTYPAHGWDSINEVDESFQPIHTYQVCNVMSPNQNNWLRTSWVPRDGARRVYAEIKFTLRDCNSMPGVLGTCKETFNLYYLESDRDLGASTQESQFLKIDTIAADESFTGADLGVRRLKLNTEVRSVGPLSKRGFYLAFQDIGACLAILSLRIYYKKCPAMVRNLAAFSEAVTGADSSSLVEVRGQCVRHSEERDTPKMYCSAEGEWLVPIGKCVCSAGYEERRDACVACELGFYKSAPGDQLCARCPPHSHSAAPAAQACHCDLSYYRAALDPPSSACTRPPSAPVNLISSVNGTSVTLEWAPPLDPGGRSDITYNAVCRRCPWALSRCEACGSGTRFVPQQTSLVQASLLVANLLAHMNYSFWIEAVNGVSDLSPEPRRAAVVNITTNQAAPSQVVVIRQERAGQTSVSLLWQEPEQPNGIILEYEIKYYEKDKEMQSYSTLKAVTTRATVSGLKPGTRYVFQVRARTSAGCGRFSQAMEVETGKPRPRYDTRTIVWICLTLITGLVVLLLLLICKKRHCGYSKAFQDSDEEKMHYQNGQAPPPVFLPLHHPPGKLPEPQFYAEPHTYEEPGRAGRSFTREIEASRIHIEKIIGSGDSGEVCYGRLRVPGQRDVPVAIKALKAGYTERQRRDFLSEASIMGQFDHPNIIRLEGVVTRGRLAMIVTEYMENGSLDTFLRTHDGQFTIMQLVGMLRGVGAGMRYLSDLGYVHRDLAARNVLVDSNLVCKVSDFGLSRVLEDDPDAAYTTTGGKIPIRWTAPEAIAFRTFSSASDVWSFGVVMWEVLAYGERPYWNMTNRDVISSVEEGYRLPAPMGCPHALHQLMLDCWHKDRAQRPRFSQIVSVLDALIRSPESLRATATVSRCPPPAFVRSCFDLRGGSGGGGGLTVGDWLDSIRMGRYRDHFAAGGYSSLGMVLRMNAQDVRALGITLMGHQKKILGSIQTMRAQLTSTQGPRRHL

[5] = target: Dual specificity mitogen-activated protein kinase kinase 2 (Homo sapiens) (UniProt P36507); test: Inhibition of MAP2K2 at 1 uM in presence of 100 uM ATP by Select Screen kinase assay relative to untreated control
How it was run: (§3)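 Single-concentration profiling at 1 μM against a panel of 220 purified kinases, run as an outsourced SelectScreen kinase profiling service. Activity is expressed as percent inhibition.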

[6] = target: T2, MAP kinase-activated protein kinase 5 (Homo sapiens) (UniProt Q8IW41); test: Inhibition of MAPKAPK5 at 1 uM in presence of 10 uM ATP by Select Screen kinase assay relative to untreated control; how it was run: as §3
T2 sequence (whole entry): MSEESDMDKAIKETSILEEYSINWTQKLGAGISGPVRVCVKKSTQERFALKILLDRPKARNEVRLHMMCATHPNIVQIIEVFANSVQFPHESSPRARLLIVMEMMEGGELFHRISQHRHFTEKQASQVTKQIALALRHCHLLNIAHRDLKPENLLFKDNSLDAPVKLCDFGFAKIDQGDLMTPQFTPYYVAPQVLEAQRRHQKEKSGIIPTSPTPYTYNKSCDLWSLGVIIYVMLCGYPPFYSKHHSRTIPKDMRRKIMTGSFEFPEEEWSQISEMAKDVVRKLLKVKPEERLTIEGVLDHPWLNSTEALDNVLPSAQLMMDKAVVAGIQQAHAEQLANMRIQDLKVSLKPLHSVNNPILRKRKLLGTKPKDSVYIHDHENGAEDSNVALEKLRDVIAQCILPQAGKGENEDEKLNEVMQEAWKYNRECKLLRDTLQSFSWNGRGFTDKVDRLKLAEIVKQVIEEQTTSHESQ

[7] = target: Myosin light chain kinase 2, skeletal/cardiac muscle (Homo sapiens) (UniProt Q9H1R3); test: Inhibition of MYLK2 at 1 uM in presence of 100 uM ATP by Select Screen kinase assay relative to untreated control; how it was run: as §3
Myosin light chain kinase 2, skeletal/cardiac muscle (Homo sapiens), sequence (Q9H1R3 whole entry): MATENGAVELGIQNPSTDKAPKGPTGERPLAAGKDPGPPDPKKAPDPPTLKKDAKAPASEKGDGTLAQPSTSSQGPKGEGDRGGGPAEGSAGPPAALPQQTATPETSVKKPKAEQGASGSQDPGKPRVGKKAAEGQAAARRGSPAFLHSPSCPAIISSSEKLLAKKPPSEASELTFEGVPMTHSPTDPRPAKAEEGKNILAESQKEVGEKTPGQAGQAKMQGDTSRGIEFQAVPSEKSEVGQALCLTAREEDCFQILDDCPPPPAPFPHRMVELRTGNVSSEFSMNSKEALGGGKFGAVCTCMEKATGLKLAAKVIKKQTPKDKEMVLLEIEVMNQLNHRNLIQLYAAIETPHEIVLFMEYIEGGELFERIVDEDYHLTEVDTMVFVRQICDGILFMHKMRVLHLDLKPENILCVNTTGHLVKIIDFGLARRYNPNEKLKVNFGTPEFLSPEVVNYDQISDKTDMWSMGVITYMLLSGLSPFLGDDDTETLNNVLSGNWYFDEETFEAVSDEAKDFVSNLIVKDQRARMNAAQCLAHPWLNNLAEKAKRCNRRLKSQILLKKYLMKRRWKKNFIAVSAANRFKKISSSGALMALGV

Protein-tyrosine kinase 6 (Homo sapiens), sequence (Q13882 whole entry, looked up): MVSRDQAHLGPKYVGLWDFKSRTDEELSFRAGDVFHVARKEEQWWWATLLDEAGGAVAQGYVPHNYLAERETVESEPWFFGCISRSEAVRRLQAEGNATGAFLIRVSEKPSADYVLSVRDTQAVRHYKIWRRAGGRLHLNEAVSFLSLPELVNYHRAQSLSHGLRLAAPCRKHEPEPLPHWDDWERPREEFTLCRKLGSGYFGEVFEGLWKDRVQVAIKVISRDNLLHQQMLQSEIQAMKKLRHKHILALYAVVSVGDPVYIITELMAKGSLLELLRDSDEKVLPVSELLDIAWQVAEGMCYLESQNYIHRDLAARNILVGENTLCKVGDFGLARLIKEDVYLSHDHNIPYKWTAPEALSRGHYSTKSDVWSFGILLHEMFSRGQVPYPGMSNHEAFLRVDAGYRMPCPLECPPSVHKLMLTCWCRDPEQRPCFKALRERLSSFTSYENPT
Ribosomal protein S6 kinase alpha-5 (Homo sapiens), sequence (O75582 whole entry, looked up, canonical isoform): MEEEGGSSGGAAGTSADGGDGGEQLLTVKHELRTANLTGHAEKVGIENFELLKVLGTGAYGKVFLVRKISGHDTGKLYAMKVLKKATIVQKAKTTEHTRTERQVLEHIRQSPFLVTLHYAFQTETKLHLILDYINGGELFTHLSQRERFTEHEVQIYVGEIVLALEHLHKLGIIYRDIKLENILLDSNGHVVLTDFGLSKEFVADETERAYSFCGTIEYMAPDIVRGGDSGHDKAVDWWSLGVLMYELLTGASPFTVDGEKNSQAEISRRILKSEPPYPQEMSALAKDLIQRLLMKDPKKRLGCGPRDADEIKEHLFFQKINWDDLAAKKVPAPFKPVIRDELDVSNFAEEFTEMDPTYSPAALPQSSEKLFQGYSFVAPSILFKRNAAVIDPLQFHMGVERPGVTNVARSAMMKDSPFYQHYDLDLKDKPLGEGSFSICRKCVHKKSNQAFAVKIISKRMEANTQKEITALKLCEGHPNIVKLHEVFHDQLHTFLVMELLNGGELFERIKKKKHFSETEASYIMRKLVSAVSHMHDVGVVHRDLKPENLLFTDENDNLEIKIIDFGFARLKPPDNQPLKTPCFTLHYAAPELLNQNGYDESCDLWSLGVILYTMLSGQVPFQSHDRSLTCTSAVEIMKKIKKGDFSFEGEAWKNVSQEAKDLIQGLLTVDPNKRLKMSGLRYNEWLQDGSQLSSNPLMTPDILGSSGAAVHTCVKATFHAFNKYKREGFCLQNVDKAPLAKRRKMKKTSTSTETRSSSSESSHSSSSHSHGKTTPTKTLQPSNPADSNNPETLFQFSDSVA
Dual specificity mitogen-activated protein kinase kinase 2 (Homo sapiens), sequence (P36507 whole entry): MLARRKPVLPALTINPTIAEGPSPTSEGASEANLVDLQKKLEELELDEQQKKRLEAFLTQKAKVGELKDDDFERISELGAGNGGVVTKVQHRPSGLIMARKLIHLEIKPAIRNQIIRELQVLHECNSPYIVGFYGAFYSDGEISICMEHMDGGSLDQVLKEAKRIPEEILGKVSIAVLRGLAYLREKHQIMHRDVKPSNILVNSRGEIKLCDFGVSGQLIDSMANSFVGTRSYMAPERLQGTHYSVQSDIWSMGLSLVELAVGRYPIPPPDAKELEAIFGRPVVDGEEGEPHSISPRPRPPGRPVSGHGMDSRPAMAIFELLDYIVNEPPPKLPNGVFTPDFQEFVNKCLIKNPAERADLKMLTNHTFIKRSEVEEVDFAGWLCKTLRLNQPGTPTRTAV
Casein kinase I isoform gamma-3 (Homo sapiens), sequence (Q9Y6M4 whole entry, looked up, canonical isoform): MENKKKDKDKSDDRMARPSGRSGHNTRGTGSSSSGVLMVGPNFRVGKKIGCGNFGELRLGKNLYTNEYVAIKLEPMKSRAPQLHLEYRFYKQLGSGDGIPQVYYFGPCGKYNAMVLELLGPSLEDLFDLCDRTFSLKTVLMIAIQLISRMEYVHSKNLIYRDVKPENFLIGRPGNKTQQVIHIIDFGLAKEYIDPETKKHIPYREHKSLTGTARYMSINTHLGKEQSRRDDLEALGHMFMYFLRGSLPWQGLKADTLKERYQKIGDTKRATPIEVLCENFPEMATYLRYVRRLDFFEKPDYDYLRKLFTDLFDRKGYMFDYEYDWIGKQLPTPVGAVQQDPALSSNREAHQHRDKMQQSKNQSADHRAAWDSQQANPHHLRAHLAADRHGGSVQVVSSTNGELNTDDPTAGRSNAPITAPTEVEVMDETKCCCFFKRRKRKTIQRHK

SMILES: COc1ccccc1N1CCN(c2ncnc3[nH]nc(Br)c23)CC1
- inhibition [1]: 2%
- inhibition [2]: 83%
- inhibition [3]: 8%
- inhibition [4]: 16%
- inhibition [5]: 21%
- inhibition [6]: 4%
- inhibition [7]: 12%

SMILES: Cc1n[nH]c2ccc(-c3cncc(OC[C@@H](N)Cc4c[nH]c5ccccc45)c3)cc12
- inhibition [1]: 0%
- inhibition [2]: 102%
- inhibition [3]: 57%
- inhibition [4]: 3%
- inhibition [5]: 42%
- inhibition [6]: 10%
- inhibition [7]: 22%

SMILES: O=C(NCCCNc1nc(Nc2cccc(NC(=O)N3CCCC3)c2)ncc1I)c1cccs1
- inhibition [1]: 9%
- inhibition [2]: 18%
- inhibition [3]: 14%
- inhibition [4]: 16%
- inhibition [5]: 69%
- inhibition [6]: 1%
- inhibition [7]: 25%

From ChEMBL document CHEMBL1250448, “Inhibitor hijacking of Akt activation” (Nat Chem Biol, 2009)
